# Laboratory results reported in ChEMBL document CHEMBL3407428, “Synthesis, in vitro and in vivo antitumor activity of scopoletin-cinnamic acid hybrids” (Eur J Med Chem, 2015).
# Test system: not listed separately
# Assay: Cytotoxicity against human HCT116 cells assessed as growth inhibition after 72 hrs by MTT assay
# Assay type: functional, cell-based
# Details: HCT-116, 72 h
# Outline: (§1)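 MTT viability assay. Cells were seeded at 5000 per well, incubated overnight, then exposed to compound at a range of concentrations for 72 h. MTT was added from a 5 mg/mL stock for 4 h, and absorbance was read at 570 nm. IC50 (50% viability inhibition) was calculated by the logit method. Each concentration was run at least three times.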
row,SMILES,IC50
1,COc1cccc2c1C(=O)c1c(O)c3c(c(O)c1C2=O)C[C@@](O)(C(=O)CO)C[C@@H]3O[C@H]1C[C@H](N)[C@H](O)[C@H](C)O1 [DOXORUBICIN],477 nM
2,COc1cc2cc(NC(=O)/C=C/c3ccc(F)cc3)c(=O)oc2cc1O,5540 nM

# Test system: Mus musculus
# Assay: Toxicity in C57BL/6 mouse allografted with mouse LLC cells assessed as decrease in body weight at 2.5 mg/kg, ip administered for 14 days measured during compound dosing
# Assay type: organism-based
# Parameters: dose 2.5 mg/kg, route intraperitoneal
# Details: in vivo, 336 h
# Outline: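 LLC-bearing female C57BL/6 mice (18–22 g; 3 × 10^6 cells s.c., right flank) were randomized into groups of 10 and dosed i.p. daily for 14 days, with a saline control. Body weight was recorded every day from the first treatment.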
row,SMILES,Activity
1,COc1cccc2c1C(=O)c1c(O)c3c(c(O)c1C2=O)C[C@@](O)(C(=O)CO)C[C@@H]3O[C@H]1C[C@H](N)[C@H](O)[C@H](C)O1 [DOXORUBICIN],Toxic

# Test system: A549
# Assay: Cytotoxicity against human A549 cells assessed as growth inhibition after 72 hrs by MTT assay
# Assay type: functional, cell-based
# Details: A549, 72 h
# Outline: as §1
row,SMILES,IC50
1,COc1cccc2c1C(=O)c1c(O)c3c(c(O)c1C2=O)C[C@@](O)(C(=O)CO)C[C@@H]3O[C@H]1C[C@H](N)[C@H](O)[C@H](C)O1 [DOXORUBICIN],1280 nM
2,COc1cc2cc(NC(=O)/C=C/c3ccc(F)cc3)c(=O)oc2cc1O,612 nM

# Test system: MCF7
# Assay: Cytotoxicity against human MCF7 cells assessed as growth inhibition at 10^-5 M after 72 hrs by MTT assay relative to control
# Assay type: functional
# Details: MCF7, 72 h, read-out: GI
row,SMILES,inhibition of growth at 10 µM
1,COc1cc2ccc(=O)oc2cc1OC(=O)/C=C/c1ccc(Cl)cc1,22.8%
2,COc1cc2ccc(=O)oc2cc1OC(=O)/C=C/c1ccccc1,3.65%
3,COc1cccc2c1C(=O)c1c(O)c3c(c(O)c1C2=O)C[C@@](O)(C(=O)CO)C[C@@H]3O[C@H]1C[C@H](N)[C@H](O)[C@H](C)O1 [DOXORUBICIN],84.9%
4,COc1cc2cc(NC(=O)/C=C/c3ccc(F)cc3)c(=O)oc2cc1O,58.4%

# Test system: MDA-MB-231
# Assay: Cytotoxicity against human MDA-MB-231 cells assessed as growth inhibition after 72 hrs by MTT assay
# Assay type: functional, cell-based
# Details: MDA-MB-231, 72 h
# Outline: as §1
row,SMILES,IC50
1,COc1cccc2c1C(=O)c1c(O)c3c(c(O)c1C2=O)C[C@@](O)(C(=O)CO)C[C@@H]3O[C@H]1C[C@H](N)[C@H](O)[C@H](C)O1 [DOXORUBICIN],1550 nM
2,COc1cc2cc(NC(=O)/C=C/c3ccc(F)cc3)c(=O)oc2cc1O,2350 nM

# Test system: Lewis lung carcinoma cell line
# Assay: Antitumor activity against mouse LLC cells allografted in C57BL/6 mouse assessed as tumor growth inhibition at 2.5 mg/kg, ip administered for 14 days measured on day 15 relative to control
# Assay type: functional
# Details: route intraperitoneal, read-out: TGI
# Outline: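 Female C57BL/6 mice (18–22 g) given 3 × 10^6 Lewis lung cancer cells subcutaneously in the right flank; dosing began 7 to 21 days after inoculation. Mice were randomized into groups of 10. Treatment was intraperitoneal daily for 14 days at 2.5, 5 or 10 mg/kg, with a saline control group. Tumors were excised and weighed when the mice were killed after 14 days.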
row,SMILES,inhibition in vivo at 2.5 mg/kg
1,COc1cccc2c1C(=O)c1c(O)c3c(c(O)c1C2=O)C[C@@](O)(C(=O)CO)C[C@@H]3O[C@H]1C[C@H](N)[C@H](O)[C@H](C)O1 [DOXORUBICIN],52.5%

# Test system: not listed separately
# Assay: Cytotoxicity against human HCT116 cells assessed as growth inhibition at 10^-5 M after 72 hrs by MTT assay relative to control
# Assay type: functional
# Details: HCT-116, 72 h, read-out: GI
row,SMILES,inhibition of growth at 10 µM
1,COc1cc2ccc(=O)oc2cc1OC(=O)/C=C/c1ccc(Cl)cc1,21.1%
2,COc1cc2ccc(=O)oc2cc1OC(=O)/C=C/c1ccccc1,12.2%
3,COc1cccc2c1C(=O)c1c(O)c3c(c(O)c1C2=O)C[C@@](O)(C(=O)CO)C[C@@H]3O[C@H]1C[C@H](N)[C@H](O)[C@H](C)O1 [DOXORUBICIN],79%
4,COc1cc2cc(NC(=O)/C=C/c3ccc(F)cc3)c(=O)oc2cc1O,54.2%

# Test system: MDA-MB-231
# Assay: Cytotoxicity against human MDA-MB-231 cells assessed as growth inhibition at 10^-5 M after 72 hrs by MTT assay relative to control
# Assay type: functional
# Details: MDA-MB-231, 72 h, read-out: GI
row,SMILES,inhibition of growth at 10 µM
1,COc1cc2ccc(=O)oc2cc1OC(=O)/C=C/c1ccc(Cl)cc1,20.3%
2,COc1cc2ccc(=O)oc2cc1OC(=O)/C=C/c1ccccc1,10.1%
3,COc1cccc2c1C(=O)c1c(O)c3c(c(O)c1C2=O)C[C@@](O)(C(=O)CO)C[C@@H]3O[C@H]1C[C@H](N)[C@H](O)[C@H](C)O1 [DOXORUBICIN],89.3%
4,COc1cc2cc(NC(=O)/C=C/c3ccc(F)cc3)c(=O)oc2cc1O,69.2%

# Test system: A549
# Assay: Cytotoxicity against human A549 cells assessed as growth inhibition at 10^-5 M after 72 hrs by MTT assay relative to control
# Assay type: functional
# Details: A549, 72 h, read-out: GI
row,SMILES,inhibition of growth at 10 µM
1,COc1cc2ccc(=O)oc2cc1OC(=O)/C=C/c1ccc(Cl)cc1,2.73%
2,COc1cc2ccc(=O)oc2cc1OC(=O)/C=C/c1ccccc1,19.4%
3,COc1cccc2c1C(=O)c1c(O)c3c(c(O)c1C2=O)C[C@@](O)(C(=O)CO)C[C@@H]3O[C@H]1C[C@H](N)[C@H](O)[C@H](C)O1 [DOXORUBICIN],92%
4,COc1cc2cc(NC(=O)/C=C/c3ccc(F)cc3)c(=O)oc2cc1O,85.6%

# Test system: HeLa
# Assay: Cytotoxicity against human HeLa cells assessed as growth inhibition at 10^-5 M after 72 hrs by MTT assay relative to control
# Assay type: functional
# Details: read-out: GI
row,SMILES,inhibition of growth at 10 µM
1,COc1cc2ccc(=O)oc2cc1OC(=O)/C=C/c1ccc(Cl)cc1,22.4%
2,COc1cc2ccc(=O)oc2cc1OC(=O)/C=C/c1ccccc1,19.4%
3,COc1cccc2c1C(=O)c1c(O)c3c(c(O)c1C2=O)C[C@@](O)(C(=O)CO)C[C@@H]3O[C@H]1C[C@H](N)[C@H](O)[C@H](C)O1 [DOXORUBICIN],82%
4,COc1cc2cc(NC(=O)/C=C/c3ccc(F)cc3)c(=O)oc2cc1O,67.1%
